The results in this text go back to paper PMC5756105 (Journal of proteome research, 2017).

One assay deals with hiPSCs. Kind of assay: CCK-8 cell viability assay on 96-well plates, basal hiPSCs. It is filed as cell-based, human. To be noted: for higher sensitivity of hiPSCs compared to basal hMSCs: ratio of IC50, hiPSCs vs basal hMSCs; for IC50: read-out: IC50 hiPSC; for dependency of effects on stages of hepatogenic differentiation of hiPSCs: Phase I-III.
A further assay has as its system basal hMSCs. Kind of assay: qHTS CellTiter-Glo viability assay in 1536-well format, basal hMSCs. The assay is classed as cell-based, human. The following applies: qHTS CTG, basal vs osteogenesis day 1. In outline: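 hMSCs were seeded at 500 cells/well directly in basal or osteogenic differentiation medium (osteogenesis day 1 arm) and held 24 h at 37°C/5% CO₂. A LOPAC library was then added at seven concentrations (0.0029–46 μM, 1:5 serial dilutions) for 48 h. ATP was read by CellTiter-Glo luminescence after 30 min at room temperature. IC₅₀ and efficacy came from dose-response curves, with hit cutoffs of efficacy ≥ 50% and IC₅₀ ≤ 20 μM.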

The test system of another assay is hMSCs. Nature of the assay: CCK-8 cell viability assay on 96-well plates, basal hMSCs. It is filed as cell-based, human. To be noted: for reduction in toxicity from basal hMSCs to their osteogenic progenies: basal hMSCs vs OD1-OD6; for IC50: read-out: IC50 hMSC.
Another assay concerns hMSC-OD3. Kind of assay: CCK-8 cell viability assay on 96-well plates, hMSCs osteogenesis Day 3. To be noted: Homo sapiens, read-out: IC50 hMSC-OD3. It is filed as cell-based.
In assay [1] the test system is hepatic differentiation Phase I cells. Kind of assay: CCK-8 cell viability assay, hiPSCs at end of hepatogenic differentiation Phase I. The assay is classed as cell-based. To be noted: Homo sapiens, HepA, 48 h, read-out: IC50 Hepa Diff Phase I.
In the next assay the test system is hMSC-OD6. Nature of the assay: CCK-8 cell viability assay on 96-well plates, hMSCs osteogenesis Day 6. The assay is classed as cell-based. To be noted: Homo sapiens, read-out: IC50 hMSC-OD6.
The next assay has as its system hMSC-OD1. Kind of assay: CCK-8 cell viability assay on 96-well plates, hMSCs osteogenesis Day 1. It is filed as cell-based. To be noted: Homo sapiens, read-out: IC50 hMSC-OD1.
Assay [2] relates to hepatic differentiation Phase II cells. The assay is classed as cell-based. To be noted: Homo sapiens, HepA, 48 h, read-out: IC50 Hepa Diff Phase II.
Assay [3] deals with hepatic differentiation Phase III cells. The assay is classed as cell-based. To be noted: Homo sapiens, HepA, 48 h, read-out: IC50 Hepa Diff Phase III.
Where [4] appears, read: basal hiPSCs, 48-hour treatment, CCK-8, mean ± s.e.m., n=3.
The mark [5] stands for this setting: basal hMSCs, 48-hour treatment, CCK-8, mean ± s.e.m., n=3.

Where a name gives a salt, the structure may show the parent alone. Read-outs that look alike come from different tables or passages of the source.

Take `CC[n+]1c(/C=C/C=C2/N(C)c3ccccc3C2(C)C)sc2ccccc21.[I-]` [AC-93253]: the “higher sensitivity of hiPSCs compared to basal hMSCs” value with hiPSCs is given as “more than 30 times”. The figures for the IC50 with hiPSCs (setting [4]) and in the assay on hMSCs (setting [5]) were 0.09 ± 0.038 µM and 3.94 ± 1.18 µM, respectively. The “toxicity to basal hMSCs versus osteogenic hMSCs in primary screening” value in the assay with basal hMSCs is recorded as “much higher toxicity”. Moreover, the “reduction in toxicity from basal hMSCs to their osteogenic progenies” value with hMSCs was 3~4 fold.

In the case of `C[C@@]12C(=O)OC(=O)[C@]1(C)[C@H]1CC[C@@H]2O1` [Cantharidin, cantharidin], the IC50 with hMSC-OD3 is 4.95 ± 1.33 µM; in the assay on hiPSCs (Homo sapiens, 48 h) it was 4.36 ± 1.4 µM; in assay [1] it was 2.7 ± 0.49 µM; in the assay on hMSCs (Homo sapiens, 48 h) it was 1.54 ± 0.5 µM; with hMSC-OD6, 6.17 ± 2.55 µM; in the assay with hMSC-OD1, 3.98 ± 0.69 µM. Moreover, the results for the IC50 in [2] and in [3] were 2.58 ± 0.28 µM and 1.12 ± 0.34 µM, respectively. In addition, the “dependency of effects on stages of hepatogenic differentiation of hiPSCs” value in the assay with hiPSCs is listed as “not significantly dependent”. In addition, the “reduction in toxicity from basal hMSCs to their osteogenic progenies” value in the assay on hMSCs is 3~4 fold.

On to `CC(=O)[C@]1(O)Cc2c(O)c3c(c(O)c2[C@@H](O[C@H]2C[C@H](N)[C@H](O)[C@H](C)O2)C1)C(=O)c1ccccc1C3=O` [Idarubicin, idarubicin hydrochloride], for which the 50% inhibitory concentration (IC50) came out at 7.43 ± 4.56 µM in the assay with hMSC-OD3; 0.004 ± 0.001 µM with hiPSCs (Homo sapiens, 48 h); 0.07 ± 0.003 µM in assay [1]; 0.38 ± 0.074 µM with hMSCs (setting [5]); 10.8 ± 0.43 µM in the assay with hMSC-OD6; 2.96 ± 0.22 µM with hMSC-OD1. Also, the IC50 in assay [2] was 1.25 ± 0.23 µM; in [3], 4.99 ± 1.38 µM. In addition, the “dependency of effects on stages of hepatogenic differentiation of hiPSCs” value in the assay on hiPSCs is given as “significantly dependent”. In addition, the “higher sensitivity of hiPSCs compared to basal hMSCs” value in the assay with hiPSCs is “more than 30 times”. In addition, in the assay with hMSCs (hMSCs, basal vs OD6, p<0.001), the “decrease in toxicity from basal to OD6” value stood at 28 fold.

On to `O=C1C(SCCO)=C(SCCO)C(=O)c2ccccc21` [NSC 95397], for which the IC50 is 6.91 ± 3.01 µM in the assay with hiPSCs (setting [4]) and 6.55 ± 1.76 µM with hMSCs (setting [5]). For the same compound, the “differentiation-stage dependency of toxicity on hMSCs” value with hMSCs (basal hMSCs vs OD1 to OD6) was “not differentiation-stage dependent”.
